Measurements reported in ChEMBL document CHEMBL1143838, “Candida albicans and Candida dubliniensis respond differently to echinocandin antifungal agents in vitro” (2007).
Values after ≈ are worked out from the molar mass of the structure shown. *1 amine or outer side, *2 acyl side, *3 side chain or, on linkers, in order; H or OH if unused. Where a SMILES comes first, the peptide text is derived from it. Bridges are numbered along the chain shown (N, C = ends). [ ]: non-standard residue; d: D form. The star is where a group is joined. hTyr(3S-OH,4S-OH,3'-OSO3H) = N[C@H](C(=O)O)[C@H](O)[C@@H](O)c1ccc(O)c(OS(=O)(=O)O)c1; Orn(4R-OH,5R-OH) = O=C([C@H](C[C@@H](O)[C@@H](O)N[*:3])N[*:1])[*:2]; Pro(3S-OH,4S-Me) = C[C@H]1CN[C@H](C(=O)O)[C@H]1O; X1 = CCCCCOc1ccc(-c2cc(-c3ccc(C(=O)*)cc3)no2)cc1; Gln(3R-OH) = NC(=O)C[C@@H](O)[C@H](N)C(=O)O; Hyp = O=C(O)[C@@H]1C[C@@H](O)CN1

Assays:
Assay type in all cases: functional
Candida dubliniensis [1] = assay: Antifungal activity against Candida dubliniensis SCSBB417709 after 24 hrs by CLSI M27-A test
Method in brief: (§1)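 Broth microdilution with echinocandins as aqueous doubling dilutions. Yeasts were grown overnight at 30°C in NGY and seeded at 10^3 yeasts/ml initial concentration in MOPS-buffered RPMI 1640, then incubated at 35°C for 24 h. The MIC was read visually as the lowest concentration giving a marked decrease in visible growth; paradoxical or trailing growth was noted.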

Candida dubliniensis [2] = assay: Antifungal activity against Candida dubliniensis 910Aa after 24 hrs by CLSI M27-A test
Method in brief: (§2)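 CLSI M27-A broth microdilution with aqueous doubling dilutions of drug. Inoculum grown overnight at 30°C in NGY medium, then added to MOPS-buffered RPMI 1640 at an initial 10^3 yeasts/ml. Incubated 35°C for 24 h. MIC read visually as the lowest concentration giving a marked decrease in visible growth; paradoxical or trailing growth noted.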

Pichia kudriavzevii [3] = assay: Antifungal activity against Candida krusei ATCC 6258 after 24 hrs by CLSI M27-A test; conditions: ATCC 6258, 24 h
Method in brief: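 Broth microdilution per CLSI M27-A. Drugs were prepared as aqueous doubling dilutions. Inoculum was grown overnight at 30°C in neopeptone-yeast extract-glucose medium, then added to MOPS-buffered RPMI 1640 at an initial 10^3 yeasts/ml. Plates were incubated at 35°C for 24 h. MIC was read visually as the lowest concentration giving a marked decrease in visible growth.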

Candida albicans [4] = assay: Antifungal activity against Candida albicans JIMS132203 after 24 hrs by EUCAST test
Method in brief: (§3)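 EUCAST broth microdilution with aqueous doubling dilutions of drug. Inoculum grown overnight at 30°C in NGY, then added to MOPS-buffered RPMI 1640 with 2% glucose at an initial 10^5 yeasts/ml. Incubated 35°C for 24 h. MICs taken from triplicate spectrophotometric dose-response data as 50% and 80% growth-reduction endpoints.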

Candida dubliniensis [5] = assay: Antifungal activity against Candida dubliniensis J930936 after 24 hrs by EUCAST test
Method in brief: (§4)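 Yeasts were grown overnight at 30°C in NGY, then inoculated at 10^5 yeasts/ml initial concentration into MOPS-buffered RPMI 1640 with 2% glucose containing aqueous doubling dilutions of drug. Plates were held at 35°C for 24 h. MICs came from triplicate spectrophotometric dose-response data at 50% and 80% growth-reduction endpoints. Trailing meant a >100-fold gap between these endpoints; paradoxical meant regrowth ≥5% above the curve minimum.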

Candida dubliniensis [6] = assay: Antifungal activity against Candida dubliniensis J931021 after 24 hrs by EUCAST test; method in brief: as §4
Candida albicans [7] = assay: Antifungal activity against Candida albicans Y109 after 24 hrs by EUCAST test; method in brief: as §3
Candida albicans [8] = assay: Antifungal activity against Candida albicans SC5314 after 24 hrs by EUCAST test; conditions: SC5314, 24 h; method in brief: as §3
Candida dubliniensis [9] = assay: Antifungal activity against Candida dubliniensis B71507 after 24 hrs by CLSI M27-A test; method in brief: as §1
Candida dubliniensis [10] = assay: Antifungal activity against Candida dubliniensis SCS17154969-1 after 24 hrs by CLSI M27-A test; method in brief: as §1
Candida albicans [11] = assay: Antifungal activity against Candida albicans T26 after 24 hrs by EUCAST test; method in brief: as §3
Candida dubliniensis [12] = assay: Antifungal activity against Candida dubliniensis SCS17154969-2 after 24 hrs by CLSI M27-A test; method in brief: as §1
Candida dubliniensis [13] = assay: Antifungal activity against Candida dubliniensis IK after 24 hrs by EUCAST test; method in brief: as §4
Candida albicans [14] = assay: Antifungal activity against Candida albicans NR3 after 24 hrs by EUCAST test; method in brief: as §3
Candida albicans [15] = assay: Antifungal activity against Candida albicans HK04M102095 after 24 hrs by EUCAST test; method in brief: as §3
Candida albicans [16] = assay: Antifungal activity against Candida albicans NR2 after 24 hrs by CLSI M27-A test; method in brief: as §2
Candida dubliniensis [17] = assay: Antifungal activity against Candida dubliniensis Leic875 after 24 hrs by EUCAST test; method in brief: as §4
Candida albicans [18] = assay: Antifungal activity against Candida albicans NR2 after 24 hrs by EUCAST test; method in brief: as §3
Candida albicans [19] = assay: Antifungal activity against Candida albicans NR4 after 24 hrs by CLSI M27-A test; method in brief: as §2
Candida dubliniensis [20] = assay: Antifungal activity against Candida dubliniensis 90/033 after 24 hrs by EUCAST test; method in brief: as §3
Candida dubliniensis [21] = assay: Antifungal activity against Candida dubliniensis Leic875 after 24 hrs by CLSI M27-A test; method in brief: as §1
Candida dubliniensis [22] = assay: Antifungal activity against Candida dubliniensis J931021 after 24 hrs by CLSI M27-A test; method in brief: as §1
Candida dubliniensis [23] = assay: Antifungal activity against Candida dubliniensis 75/043 after 24 hrs by CLSI M27-A test; method in brief: as §2
Pichia kudriavzevii [24] = assay: Antifungal activity against Candida krusei ATCC 6258 after 24 hrs by EUCAST test; conditions: ATCC 6258, 24 h; method in brief: as §4
Candida albicans [25] = assay: Antifungal activity against Candida albicans CAI4RI after 24 hrs by CLSI M27-A test; method in brief: as §2
Candida dubliniensis [26] = assay: Antifungal activity against Candida dubliniensis KR after 24 hrs by EUCAST test; method in brief: as §4
Candida dubliniensis [27] = assay: Antifungal activity against Candida dubliniensis 81/060 after 24 hrs by EUCAST test; method in brief: as §3
Candida dubliniensis [28] = assay: Antifungal activity against Candida dubliniensis B71507 after 24 hrs by EUCAST test; method in brief: as §4
Candida albicans [29] = assay: Antifungal activity against Candida albicans T32 after 24 hrs by CLSI M27-A test; method in brief: as §2
Candida albicans [30] = assay: Antifungal activity against Candida albicans CAI4RI after 24 hrs by EUCAST test; method in brief: as §3
Candida dubliniensis [31] = assay: Antifungal activity against Candida dubliniensis SCS17154969-2 after 24 hrs by EUCAST test; method in brief: as §4
Candida albicans [32] = assay: Antifungal activity against Candida albicans NR4 after 24 hrs by EUCAST test; method in brief: as §3
Candida dubliniensis [33] = assay: Antifungal activity against Candida dubliniensis ANSA 23a after 24 hrs by EUCAST test; method in brief: as §4
Candida dubliniensis [34] = assay: Antifungal activity against Candida dubliniensis 90/033 after 24 hrs by CLSI M27-A test; method in brief: as §2

Row | Structure (SMILES) | MIC50 (Candida dubliniensis [1]) [µg/mL] | MIC50 (Candida dubliniensis [2]) [µg/mL] | MIC50 (Pichia kudriavzevii [3]) [µg/mL] | MIC50 (Candida albicans [4]) [µg/mL] | MIC50 (Candida dubliniensis [5]) [µg/mL] | MIC50 (Candida dubliniensis [6]) [µg/mL] | MIC50 (Candida albicans [7]) [µg/mL] | MIC50 (Candida albicans [8]) [µg/mL] | MIC50 (Candida dubliniensis [9]) [µg/mL] | MIC50 (Candida dubliniensis [10]) [µg/mL] | MIC50 (Candida albicans [11]) [µg/mL] | MIC50 (Candida dubliniensis [12]) [µg/mL] | MIC50 (Candida dubliniensis [13]) [µg/mL] | MIC50 (Candida albicans [14]) [µg/mL] | MIC50 (Candida albicans [15]) [µg/mL] | MIC50 (Candida albicans [16]) [µg/mL] | MIC50 (Candida dubliniensis [17]) [µg/mL] | MIC50 (Candida albicans [18]) [µg/mL] | MIC50 (Candida albicans [19]) [µg/mL] | MIC50 (Candida dubliniensis [20]) [µg/mL] | also measured
1 | CC[C@H](C)C[C@H](C)CCCCCCCCC(=O)N[C@H]1C[C@@H](O)[C@@H](NCCN)NC(=O)[C@@H]2[C@@H](O)CCN2C(=O)[C@H]([C@H](O)CCN)NC(=O)[C@H]([C@H](O)[C@@H](O)c2ccc(O)cc2)NC(=O)[C@@H]2C[C@@H](O)CN2C(=O)[C@H]([C@@H](C)O)NC1=O [CASPOFUNGIN] | 0.5 (≈ 0.457 µM) | 0.5 (≈ 0.457 µM) | 1 (≈ 0.915 µM) | 0.25 (≈ 0.229 µM) | 0.25 (≈ 0.229 µM) | 16 (≈ 14.6 µM) | 2 (≈ 1.83 µM) | 0.25 (≈ 0.229 µM) | 0.5 (≈ 0.457 µM) | 0.5 (≈ 0.457 µM) | 16 (≈ 14.6 µM) | 0.5 (≈ 0.457 µM) | 0.25 (≈ 0.229 µM) | 4 (≈ 3.66 µM) | 0.25 (≈ 0.229 µM) | 4 (≈ 3.66 µM) | 0.25 (≈ 0.229 µM) | 4 (≈ 3.66 µM) | 2 (≈ 1.83 µM) | 16 (≈ 14.6 µM) | MIC50 (Candida dubliniensis [21]): 0.5 µg/mL (≈ 0.457 µM); MIC50 (Candida dubliniensis [22]): 0.5 µg/mL (≈ 0.457 µM); MIC50 (Candida dubliniensis [23]): 0.25 µg/mL (≈ 0.229 µM); MIC50 (Pichia kudriavzevii [24]): 2 µg/mL (≈ 1.83 µM); MIC50 (Candida albicans [25]): 4 µg/mL (≈ 3.66 µM); MIC50 (Candida dubliniensis [26]): 0.25 µg/mL (≈ 0.229 µM); MIC50 (Candida dubliniensis [27]): 0.25 µg/mL (≈ 0.229 µM); MIC50 (Candida dubliniensis [28]): 8 µg/mL (≈ 7.32 µM); MIC50 (Candida albicans [29]): 0.25 µg/mL (≈ 0.229 µM); MIC50 (Candida albicans [30]): 4 µg/mL (≈ 3.66 µM); MIC50 (Candida dubliniensis [31]): 0.5 µg/mL (≈ 0.457 µM); MIC50 (Candida albicans [32]): 2 µg/mL (≈ 1.83 µM); MIC50 (Candida dubliniensis [33]): 0.25 µg/mL (≈ 0.229 µM)
2 | CCCCCOc1ccc(-c2cc(-c3ccc(C(=O)N[C@H]4C[C@@H](O)[C@@H](O)NC(=O)[C@@H]5[C@@H](O)[C@@H](C)CN5C(=O)[C@H]([C@H](O)CC(N)=O)NC(=O)[C@H]([C@H](O)[C@@H](O)c5ccc(O)c(OS(=O)(=O)O)c5)NC(=O)[C@@H]5C[C@@H](O)CN5C(=O)[C@H]([C@@H](C)O)NC4=O)cc3)no2)cc1 [MICAFUNGIN] (X1-[Orn(4R-OH,5R-OH)]T[Hyp][hTyr(3S-OH,4S-OH,3'-OSO3H)][Gln(3R-OH)][Pro(3S-OH,4S-Me)]; lactam 1-C) | ≤ 0.032 | ≤ 0.032 | 0.13 (≈ 0.102 µM) | ≤ 0.032 | ≤ 0.032 | 0.063 (≈ 0.0496 µM) | 0.25 (≈ 0.197 µM) | ≤ 0.032 | ≤ 0.032 | ≤ 0.032 | 1 (≈ 0.787 µM) | ≤ 0.032 | ≤ 0.032 | 2 (≈ 1.57 µM) | ≤ 0.032 | 0.25 (≈ 0.197 µM) | ≤ 0.032 | 0.5 (≈ 0.394 µM) | 0.25 (≈ 0.197 µM) | 0.063 (≈ 0.0496 µM) | MIC50 (Candida dubliniensis [21]): ≤ 0.032 µg/mL; MIC50 (Candida dubliniensis [22]): ≤ 0.032 µg/mL; MIC50 (Candida dubliniensis [23]): ≤ 0.032 µg/mL; MIC50 (Pichia kudriavzevii [24]): 0.13 µg/mL (≈ 0.102 µM); MIC50 (Candida albicans [25]): 0.25 µg/mL (≈ 0.197 µM); MIC50 (Candida dubliniensis [26]): ≤ 0.032 µg/mL; MIC50 (Candida dubliniensis [27]): ≤ 0.032 µg/mL; MIC50 (Candida dubliniensis [28]): 0.063 µg/mL (≈ 0.0496 µM); MIC50 (Candida albicans [29]): ≤ 0.032 µg/mL; MIC50 (Candida albicans [30]): 0.5 µg/mL (≈ 0.394 µM); MIC50 (Candida dubliniensis [34]): ≤ 0.032 µg/mL; MIC50 (Candida dubliniensis [31]): 0.063 µg/mL (≈ 0.0496 µM); MIC50 (Candida albicans [32]): 0.5 µg/mL (≈ 0.394 µM); MIC50 (Candida dubliniensis [33]): ≤ 0.032 µg/mL
